# High-throughput results from PubChem BioAssay.
# Apaf1 inhib: human Apaf-1 inhibition; reconstituted apoptosome caspase-3 activity, DEVD-Rh110 fluorescence; inhibition, % at 20 µM; O14727; actives 0.71% (n = 330,000); AID 489030; active means inhibition of at least 40% at 20 µM
#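 Material: biochemical Apaf-1 apoptosome reconstitution. Medium: Hepes buffer, pH 7.5. Also added: cytochrome c activation, bis-DEVD rhodamine 110 substrate. Timing: 30 min compound preincubation, 50 min activation, room temperature. Measured by: rhodamine 110 fluorescence at Ex 480/Em 540 nm.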
# UBC13 inh: inhibitors of human UBC13 polyubiquitin chain formation; P61088; TR-FRET; inhibition, % at 20 µM; actives 0.47% (n = 330,000); in the data active means inhibition above about 45%, passing the limit was not always enough
# UPR XBP1 act: activators of adaptive arm of unfolded protein response (XBP1); actives 0.33% (n = 330,000); activation, % at 20 µM; CHO-XBP1 luciferase reporter, IRE1-XBP1 UPR activation, luminescence; percent of tunicamycin response, DMSO as zero; AID 463104;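 active means versus positive control, 20 µM dose yields 30% or more activation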
#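 Material: CHO cell line with stable XBP1 luciferase reporter; buffer or medium: F12 medium containing 10% fetal bovine serum; compound: single point, 20 µM final compound, 1% DMSO; incubation: 6 h treatment, 37 °C; measured by: glow luminescence from Steady-Glo reagent; evaluation: activation, % of tunicamycin; control set: tunicamycin high, DMSO low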
# CHOP UPR activ: apoptotic UPR (CHOP) activation. CHO-CHOP luciferase reporter, luminescence; percent of tunicamycin response over DMSO baseline. activation, % at 10 µM. actives 0.34% (n = 330,000). AID 449763;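 active means at 10 µM dose, activation of 40% or more, normalized to positive control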
#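 System: CHO-CHOP luciferase reporter cell line; amount: 500 cells/well; buffer or medium: F12 medium containing 10% fetal bovine serum; incubation: 6 h compound exposure at 37 °C after overnight seeding; measured by: luciferase luminescence after 10 min with Steady-Glo reagent; evaluation: % reporter activation, DMSO baseline versus tunicamycin full activation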
# Mdm2-MdmX inh: disrupts the human Mdm2-MdmX interaction | AID 485346 | O15151+Q00987 | inhibition, % at 8 µM | SaOS-2 split-luciferase Mdm2/MdmX complementation, luminescence | actives 3% (n = 330,000);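 active means inhibition of at least 50% at 8 µM in the primary screen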
# Mdm2 MdmX conf: confirmation of human Mdm2/MdmX interaction inhibitors | actives 55% (n = 10,000) | Mdm2-MdmX binding, luminescent assay | inhibition, % at 8 µM | shares compounds with Mdm2-MdmX inh; in the data active means inhibition above about 40%
# FLuc counter: full-length luciferase inhibition in Mdm2/MdmX counter-screen; actives 77% (n = 6,200); inhibition, % at 8 µM; shares compounds with Mdm2-MdmX inh; AID 504607; SaOS-2 full-length luciferase counterscreen, luminescence;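 active means mean inhibition at 8 µM reaching about 37%, which flags the compound as non-specific, limit read from the data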;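 further: p53-null SaOS-2 cells with luciferase driven by a doxycycline-inducible promoter; compound on cells about two nights before reading with doxycycline added after day one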
# A number is an active result; - = inactive; ? = inconclusive; . = no result given. In the library only some 4.1% were active in any assay of this set; here they are far more common.
SMILES,Apaf1 inhib,UBC13 inh,UPR XBP1 act,CHOP UPR activ,Mdm2-MdmX inh,Mdm2 MdmX conf,FLuc counter
COc1ccc(OC)c(-c2nnc(SCC(=O)N3CCCC3)o2)c1,-,-,-,-,-,.,.
CCCCN1CC(O)=C(c2nc(-c3ccc(Br)cc3)cs2)C1=N,-,-,-,-,80.1,52.5,63.4
Nc1nc(OCC2CCCCC2)c2[nH]cnc2n1,-,-,-,-,-,.,.
COc1ccc(Cl)cc1NC(=O)CN1CCN(S(=O)(=O)N2CCCCC2)CC1,-,-,-,-,-,.,.
CCn1c(=O)n(CC)c2cc(N3CCCC3)c(NC(=O)c3ccccc3OC)cc21,-,-,-,-,-,.,.
CCc1ccc(NC(=O)c2ccccc2SC)cc1,-,-,-,-,-,.,.
Cc1cc(F)ccc1S(=O)(=O)N1CCCOC1CNC(=O)C(=O)NCc1ccncc1 (stereo unspecified),-,-,-,-,-,.,.
N#CC1=C(N)Oc2cc(N)ccc2C1c1cccnc1 (stereo unspecified),-,-,-,-,-,.,.
CC1CCN(c2c(NCc3ccc(C(=O)N4CCc5ccccc54)cc3)c(=O)c2=O)CC1,-,-,-,-,64.8,53.3,39.4
CC(C)(C)c1ccc(-c2cc(-c3ccccc3O)[nH]n2)cc1,-,-,-,-,58,65,139
CC1=C(C(=O)OC2CCCCC2)C(c2ccc(F)cc2)NC(=O)N1 (stereo unspecified),-,-,-,-,-,.,.
COC(=O)C1(Cc2cc(-c3ccc([N+](=O)[O-])cc3)no2)CCN(C(=O)OC(C)(C)C)CC1,-,-,-,-,-,.,.
COc1cc(C(=O)Nc2cc3c(cc2N2CCCCC2)n(C)c(=O)n3C)cc(OC)c1OC,-,-,-,-,78,44,72
Cc1ccc(C)c(N2CCN(CCCNC(=O)Cn3cccc3C(=O)c3ccccc3)CC2)c1,-,-,-,-,59,-,.
Oc1c(N=NC(=S)Nc2ccccc2F)c2ccccc2n1Cc1cccc(Cl)c1,-,-,-,-,58.6,-,.
Cc1ccccc1-n1c(SCC(=O)N/N=C/c2c(C)nn(-c3ccccc3)c2C)nc2ccccc2c1=O,-,-,-,-,-,.,.
COc1ccc(OC)c2c1C(=O)C(Cl)=C(Cl)C2=O,-,-,-,-,96.4,100.1,-
COc1ccccc1-c1cc(C(F)(F)F)nc(N2CCCCC2)n1,-,?,-,-,-,.,.
CCc1cccc2c(C(=O)CSc3nnc(C4CC4)o3)c[nH]c12,-,-,-,-,-,.,.
CC(OC(=O)/C=C/c1ccc2ccccc2n1)C(=O)NCc1ccccc1 (stereo unspecified),-,-,-,-,54.1,-,.
COc1ccc(OC)c(NC(=O)c2nc(S(=O)(=O)Cc3ccccc3)ncc2Cl)c1,-,-,-,-,100.2,93.1,51.5
CCN(C[C@H]1N[C@@](CC)(C(=O)OC)[C@H]2C(=O)N(Cc3ccccc3)C(=O)[C@@H]12)S(=O)(=O)c1ccc(-c2ccccc2)cc1,-,-,-,-,80,79,-
CSc1cccc(NC(=S)N(CCCN2CCCC2)Cc2cccs2)c1,-,-,-,-,-,.,.
COc1ccc(C(CNC(=O)C(CC(C)C)NS(=O)(=O)c2ccc(C)cc2)N2CCOCC2)cc1 (stereo unspecified),-,-,-,-,-,.,.
Cc1ccc(C)c(C(=O)Nc2cc(C)nn2-c2nc(C)cc(C)n2)c1,-,-,-,-,57,-,60
SMILES,Apaf1 inhib,UBC13 inh,UPR XBP1 act,CHOP UPR activ,Mdm2-MdmX inh,Mdm2 MdmX conf,FLuc counter
CCCN(CCC)C(=O)CSc1nc2n[nH]c(C)c2c(=N)n1-c1ccc(OC)cc1,-,-,-,-,50,-,.
N#CC1=C(N)Oc2cc(N)ccc2C1c1ccc(F)cc1 (stereo unspecified),-,-,-,-,-,.,.
COc1cccc(NC(=S)N(CCCN2CCCC2)Cc2cccn2Cc2ccc(Cl)cc2)c1,-,-,-,-,56,-,.
COc1cccc(-n2c(=O)n(Cc3ccccc3)c(=O)c3[nH]cnc32)c1C,-,-,-,-,-,.,.
O=C(CCCN1C(=O)/C(=C/c2cccs2)SC1=S)Nc1cccc(O)c1,-,-,-,-,89,80,73
CC(C)Cn1c(-c2cccs2)nc2nc3ccccc3nc21,-,-,-,-,-,.,.
CN(Cc1ccco1)S(=O)(=O)c1csc(C(N)=O)c1,-,-,-,-,-,.,.
Cc1ccccc1NC(=O)c1sc2nc3c(c(-c4ccco4)c2c1N)CCC3,-,-,-,-,-,.,.
CC(Oc1ccccc1)C(=O)Nc1nc(-c2ccccn2)cs1 (stereo unspecified),-,-,-,-,74,75,43
COc1ccc2c(c1)C1(Nc3ccccc3-c3nc4ccccc4n31)C(=O)N2C (stereo unspecified),-,-,-,-,75.5,80.5,45.6
Cc1ccc(-c2csc(=Nc3cccnc3)n2CCCN2CCCC2=O)cc1C,-,-,-,-,-,.,.
CCOc1ccc(N(Cc2cc3ccc(C)cc3[nH]c2=O)S(=O)(=O)c2ccccc2)cc1,-,-,-,-,59,58,55
COc1ccc(NC(=O)CCc2c(C)nc3nc(C)nn3c2C)cc1,-,-,-,-,-,.,.
FC(F)(F)Oc1ccc(NC(=S)Nc2ccc(OC(F)(F)F)cc2)cc1,-,-,-,-,79,-,.
O=C(NCc1ccco1)C(c1ccncc1)N(C(=O)Cn1nnc2ccccc21)c1ccccc1F (stereo unspecified),-,-,-,-,-,.,.
O=C(CN1C(=O)S/C(=C\C=C\c2ccccc2)C1=O)Nc1ccc(O)cc1,-,-,-,-,78,42,81
CCN=c1scc(C)n1/N=C/c1cc(Br)c(O)c(Br)c1,-,-,-,-,-,.,.
CC1=Nc2ccccc2/C1=C/c1sc(=N)n(-c2nccs2)c1O,-,-,-,-,99,67,-
CCN(CC)CCCN(C(=O)Cn1nnc(-c2ccc(OC)c(OC)c2)n1)C(C(=O)NC(C)(C)C)c1ccc(F)cc1 (stereo unspecified),-,-,-,-,-,.,.
CCN(Cc1ccccc1)C(=O)c1cccc(S(=O)(=O)N2CCN(c3ccccc3)CC2)c1,-,-,-,-,-,.,.
Cc1ccnc(NC(=O)c2cc3c(=O)oc4ccc(C)cc4c3s2)c1,-,-,-,-,70,-,74
CCc1cc(C(=O)N(C)CC(=O)Nc2c(Cl)cccc2Cl)sc1C,-,-,-,-,-,.,.
Cc1cccc(OCc2nnc(SCc3nc4ccccc4c(=O)[nH]3)o2)c1,-,-,-,-,-,.,.
COC(=O)C1=C(C)NC(C)=C(C(=O)O[C@@H]2CCCN(Cc3ccccc3)C2)[C@@H]1c1cccc([N+](=O)[O-])c1,-,-,-,-,54,-,.
CN(C)c1nc(-c2ccccn2)nnc1-c1ccccc1,-,-,-,-,76,-,.
COc1cc(-c2nc3cnccn3c2Nc2ccccc2)ccc1O,-,-,-,-,57,-,94
